Test results as given in ChEMBL document CHEMBL4052804, “Design and synthesis of piperazine acetate podophyllotoxin ester derivatives targeting tubulin depolymerization as new anticancer agents” (Bioorg Med Chem Lett, 2017).

What was measured:
A549 = assay: Cytotoxicity against human A549 cells after 24 hrs by MTT assay; format: functional, cell-based; conditions: A549, 24 h
Summary of the method: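 In vitro antiproliferative screen by MTT assay against human MCF-7 breast, HeLa cervical, A549 lung adenocarcinoma and HepG-2 hepatoma cells. Output is the IC50.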

MCF7 [1] = assay: Cell cycle arrest in human MCF7 cells assessed as accumulation at G2/M phase at 0.3 uM after 12 hrs by propidium iodide staining based flow cytometric method (reference value: 5.43 to 13.68%); format: functional
MCF7 [2] = assay: Cell cycle arrest in human MCF7 cells assessed as accumulation at G1 phase at 0.6 uM after 12 hrs by propidium iodide staining based flow cytometric method (reference value: 58.69 to 62.23%); format: functional
MCF7 [3] = assay: Cell cycle arrest in human MCF7 cells assessed as accumulation at G1 phase at 0.9 uM after 12 hrs by propidium iodide staining based flow cytometric method (reference value: 58.69 to 62.23%); format: functional
MCF7 [4] = assay: Induction of apoptosis in human MCF7 cells assessed as necrotic cells at 2 uM after 24 hrs by Annexin-V-FITC/propidium iodide staining based flow cytometric method (reference value: 2.35 to 2.49%); format: functional
MCF7 [5] = assay: Induction of apoptosis in human MCF7 cells assessed as viable cells at 4 uM after 24 hrs by Annexin-V-FITC/propidium iodide staining based flow cytometric method (reference value: 91.6 to 92.7%); format: functional; conditions: MCF7, 24 h, read-out: Activity
MCF7 [6] = assay: Induction of apoptosis in human MCF7 cells assessed as necrotic cells at 4 uM after 24 hrs by Annexin-V-FITC/propidium iodide staining based flow cytometric method (reference value: 2.35 to 2.49%); format: functional
MCF7 [7] = assay: Induction of apoptosis in human MCF7 cells assessed as viable cells at 8 uM after 24 hrs by Annexin-V-FITC/propidium iodide staining based flow cytometric method (reference value: 91.6 to 92.7%); format: functional; conditions: MCF7, 24 h, read-out: Activity
MCF7 [8] = assay: Induction of apoptosis in human MCF7 cells assessed as early apoptotic cells at 8 uM after 24 hrs by Annexin-V-FITC/propidium iodide staining based flow cytometric method (reference value: 2.36 to 2.86%); format: functional
MCF7 [9] = assay: Induction of apoptosis in human MCF7 cells assessed as viable cells at 12 uM after 24 hrs by Annexin-V-FITC/propidium iodide staining based flow cytometric method (reference value: 91.6 to 92.7%); format: functional; conditions: MCF7, 24 h, read-out: Activity

Question: Which IC50 (A549) does the source give for `COc1cc([C@@H]2c3cc4c(cc3[C@H](OC(=O)CN3CCN(c5ccc(Cl)c(Cl)c5)CC3)[C@H]3COC(=O)[C@H]23)OCO4)cc(OC)c1OC` here?
Answer: 6.32 µM

Question: And the Activity (MCF7 [1])?
Answer: 37.72%

Question: And the Activity (MCF7 [2])?
Answer: 18.24 - 26.54%

Question: And the Activity (MCF7 [3])?
Answer: 8.32%

Question: What about the Activity (MCF7 [4]) of the same compound?
Answer: 2.61%

Question: What about the viability at 4 µM (MCF7 [5]) of the same compound?
Answer: 72.4%

Question: What about the Activity (MCF7 [6]) of the same compound?
Answer: 5.64%

Question: And the viability at 8 µM (MCF7 [7])?
Answer: 67.9%

Question: What about the Activity (MCF7 [8]) of the same compound?
Answer: 14.7%

Question: And the viability at 12 µM (MCF7 [9])?
Answer: 55.2%
